Shown are actives, neighbours in structure and some others; about 1.4% of the full set was active somewhere.
CAL PDZ FP-1: inhibitors of human CAL PDZ peptide binding; AID 504414; inhibition, % at 20 µM; purified CAL PDZ, TMR-peptide fluorescence polarization, 1 h; actives 0.02% (n = 330,000); Q9HD26;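 active = highest replicate inhibition of at least 40%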;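 also: plate controls were DMSO neutral control wells for no effect and unlabeled competitor peptide control wells for full effect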
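Test system: tagged CAL PDZ domain / Buffer or medium: sodium phosphate/NaCl buffer pH 7.4 with TCEP, IgG, Thesit / Reagent: TMR-labelled reporter peptide T*-PRC34 bound in PDZ groove / Compound dosing: single point, 20 µM / Schedule: 1 h incubation at room temperature before polarization reading / Technique: fluorescence polarization (mP) / Benchmarks: unlabelled peptide, DMSO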
CAL PDZ FP-2: inhibitors of human CAL PDZ peptide binding | inhibition, % at 24.9 µM | Q9HD26 | AID 602252 | actives 0.92% (n = 300,000) | purified CAL PDZ, TMR-peptide fluorescence polarization, 1 h;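 active = mean inhibition of at least 30% with at least half of replicates also reaching 30%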;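 also: 0% = DMSO neutral control and 100% = excess unlabeled competitor peptide PRC23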
CDK5 inh: CDK5/p35 (human) kinase inhibition; actives 0.01% (n = 330,000); Recombinant CDK5/p35, ADP-Glo luminescence, 60 min; inhibition, % at 10 µM; Q00535+Q15078; AID 488839;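 active = highest replicate inhibition of at least 50% and at least 75% of replicates reaching 50%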;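 also: plate controls were DMSO neutral control for no effect and GW8510 at 10 µM for full effect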
Target sequence (Q00535 whole entry, looked up): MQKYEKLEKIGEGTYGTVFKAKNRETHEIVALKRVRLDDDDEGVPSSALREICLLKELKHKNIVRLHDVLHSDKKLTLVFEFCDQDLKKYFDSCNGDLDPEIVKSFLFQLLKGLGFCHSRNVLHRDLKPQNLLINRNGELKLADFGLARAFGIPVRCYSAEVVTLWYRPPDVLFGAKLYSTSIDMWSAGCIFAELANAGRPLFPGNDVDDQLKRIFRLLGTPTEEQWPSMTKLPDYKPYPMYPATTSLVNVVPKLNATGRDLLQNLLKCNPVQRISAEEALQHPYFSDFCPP
Target sequence (Q15078 whole entry, looked up): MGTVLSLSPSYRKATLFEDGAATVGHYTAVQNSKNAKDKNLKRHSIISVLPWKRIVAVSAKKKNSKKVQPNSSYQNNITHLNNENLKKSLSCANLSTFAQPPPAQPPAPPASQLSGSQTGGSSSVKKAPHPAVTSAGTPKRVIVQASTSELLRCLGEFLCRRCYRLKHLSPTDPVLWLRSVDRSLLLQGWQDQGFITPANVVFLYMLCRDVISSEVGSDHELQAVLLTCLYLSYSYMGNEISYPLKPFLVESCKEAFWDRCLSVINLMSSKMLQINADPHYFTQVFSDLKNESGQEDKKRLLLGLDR
PvdQ acylase: P. aeruginosa PvdQ acylase inhibition. purified PvdQ acylase, fluorescence plate reader. inhibition, % at 10 µM. actives 0.063% (n = 340,000). AID 488965; in the data active = inhibition above about 30%, passing the limit was not always enough;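 also: 0% = vehicle neutral wells and 100% = reference inhibitor wells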
Dyrk1A ADPGlo: inhibitors of rat Dyrk1A kinase. AID 504441. ADP-Glo luminescence, NFATc1 peptide. actives 0.43% (n = 310,000). inhibition, % at 12.5 µM. Q63470; in the data active = inhibition above about 50%;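 also: plate controls were vehicle with enzyme for no effect and no enzyme for full effect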
TbMetRS inhib: blocks T. brucei methionyl-tRNA synthetase activity; AID 624268; inhibition, % at 11.9 µM; actives 0.4% (n = 360,000); purified T. brucei MetRS, ATP depletion, Kinase-Glo luminescence;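 active = inhibition above a per-plate cutoff of the control wells' mean inhibition plus 3 SD, cut at about 5.5% in these data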;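 also: 0% = DMSO wells median and 100% = median of wells with control inhibitor compound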
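technique = Kinase-Glo luminescence, ATP depletion format | system = purified MetRS (methionyl-tRNA synthetase) enzyme from Trypanosoma brucei | timing = 15 min preincubation, 2 h reaction, all 25 °C | evaluation = percent inhibition versus plate control medians | dosing = single dose, 11.9 µM final nominal, 0.9% final DMSO | also added = substrates ATP, L-methionine and bulk Escherichia coli tRNA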
Tb MetRS conf: Trypanosoma brucei MetRS inhibition confirmed | AID 624412 | inhibition, % at 11.9 µM | T. brucei MetRS enzyme, luminescence (ATP depletion) | shares compounds with TbMetRS inhib | actives 93% (n = 1,400); in the data active = inhibition above about 7%
Jurkat cytotox: kills Jurkat cells in T. brucei MetRS counterscreen; shares compounds with TbMetRS inhib; Jurkat cells viability, ATP luminescence; inhibition, % at 8.3 µM; actives 12% (n = 1,400); in the data active = inhibition above about 15%;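 also: 0% = vehicle and 100% = reference inhibitor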
Tb MetRS inh FP: inhibits T. brucei methionyl tRNA synthetase in orthogonal FP test | shares compounds with TbMetRS inhib | purified T. brucei MetRS, fluorescence polarization | inhibition, % at 11.9 µM | actives 44% (n = 1,400); in the data active = inhibition above about 17%;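 also: 0% = vehicle wells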
Starred values were filed as active, the others as inactive; / = no result given.

SMILES	CAL PDZ FP-1	CAL PDZ FP-2	CDK5 inh	PvdQ acylase	Dyrk1A ADPGlo	TbMetRS inhib	Tb MetRS conf	Jurkat cytotox	Tb MetRS inh FP
NC(Cc1ccc(C(F)(F)F)cc1)c1csc(NC(=O)Nc2ccccc2)n1 (stereo unspecified)	/	/	/	/	/	77*	96*	6	90*
COc1ccc(CCC(=O)Nc2c(-c3ccc(N(C)C)cc3)[nH][nH]c2=O)cc1	/	/	/	/	/	14*	3	2	-1
OC[C@@H]1CN(Cc2ccc(-c3ccccc3)cc2)C[C@H](n2cnc3c(NCc4ccco4)ncnc32)O1	/	/	/	/	/	0	/	/	/
CCCCN1C(=O)C(CC(=O)NCCCN(C)C)CC(C(=O)N2CCOCC2)=C1C (stereo unspecified)	/	/	/	/	/	-1	/	/	/
COc1ccc(CCNC(=O)c2ccc([N+](=O)[O-])cc2Cl)cc1OC	-1	-4	0	0	-7	-8	/	/	/
O=C(NCc1nc2ccccc2[nH]1)C1=C[C@@H](c2ccccc2)C[C@@H](OCc2ccc(CO)cc2)O1	-1	-2	0	-4	4	77*	104*	-4	84*
COc1ccc2[nH]c(C)c(C(=O)CN3CCN(C(=O)c4ccco4)CC3)c2c1	0	/	-1	-2	11	0	/	/	/
COC(=O)c1ccc(C2c3[nH]c4ccccc4c3C[C@H]3C(=O)N(C)CC(=O)N23)cc1 (stereo partly specified)	-1	-7	0	16	3	-1	/	/	/
O=C(NCc1nc2ccccc2[nH]1)C1=C[C@@H](c2ccc(C(F)(F)F)cc2)C[C@@H](OCc2ccc(CO)cc2)O1	1	-1	1	4	15	37*	79*	-1	49*
Cc1ccc(S(=O)(=O)N2C[C@H]3C(=O)C[C@@H](c4ccccc4C)N(S(=O)(=O)c4ccc(C)cc4)[C@H]3C[C@H]2c2ccccc2)cc1	/	/	/	/	/	-1	/	/	/
COc1ccc2c(CC(=O)OCC(=O)Nc3ccc(C)cc3)coc2c1	0	-4	1	-10	/	9.8*	25*	4	9
Cc1cccc(C)c1NC(=O)C1(C)CSCC(=O)N1CCOc1ccccc1 (stereo unspecified)	/	/	/	/	/	0	/	/	/
O=C(NCc1nc2ccccc2[nH]1)C1=C[C@H](c2ccc3c(c2)OCO3)C[C@H](OCc2ccc(CO)cc2)O1	0	7	-1	17	7	54*	90*	-5	60*
CC(=O)Nc1ccc(C(=O)N2CCCCC2c2cc(C(=O)NCc3ccc(F)cc3)no2)cc1 (stereo unspecified)	/	/	/	/	/	0	/	/	/
O=C(Nc1ccccc1)C1=C[C@@H](c2ccc(C(F)(F)F)cc2)C[C@@H](OCc2ccc(CO)cc2)O1	0	0	-5	-16	6	0	/	/	/
COc1ccc2[nH]cc(C(=O)CN3CCN(C(=O)c4ccco4)CC3)c2c1	-1	-3	-1	7	1	6.4*	4	-5	-4
COc1ccc(CCNC(=O)c2ccc(-c3ccc([N+](=O)[O-])cc3Cl)o2)cc1OC	0	-2	0	-2	7	5.7*	8.7*	32*	19*
O=C(C1CCCCC1)N1CCC(c2nc3ccccc3[nH]2)CC1	-1	0	1	1	1	1	/	/	/
COc1ccc2[nH]c3c(NCCCOC(C)C)ncnc3c2c1	0	-2	7	-9	9	6.2*	17*	9	10
O=C(Nc1cccnc1)c1ccc(COc2ccccc2Cl)o1	-3	-4	-2	-1	10	0	/	/	/
COc1ccc(S(=O)(=O)Nc2c(C)cccc2C)cc1-n1cnnn1	-1	4	2	-17	-2	5.9*	3	-6	1
CCc1cc(Cn2nc(-c3ccccc3)cc2C(=O)NCc2cccc(Br)c2)on1	-1	-3	7	-14	-13	53*	77*	4	69*
O=C(NC1CC1)C1=C[C@@H](c2coc3ccccc3c2=O)C[C@@H](OCc2ccc(CO)cc2)O1	-1	-3	-1	-12	/	0	/	/	/
Nc1ncnc2c1ncn2[C@@H]1O[C@H](CNS(=O)(=O)c2ccc3c(c2)CCN(C(=O)C(F)(F)F)C3)[C@@H](O)[C@H]1O	-1	1	1	-3	/	8.7*	17*	16*	9
CCC(C)n1c(NC(=O)c2ccccc2)c(C#N)c2nc3ccccc3nc21 (stereo unspecified)	/	-9	0	-3	-10	3	/	/	/
SMILES	CAL PDZ FP-1	CAL PDZ FP-2	CDK5 inh	PvdQ acylase	Dyrk1A ADPGlo	TbMetRS inhib	Tb MetRS conf	Jurkat cytotox	Tb MetRS inh FP
O=C(NCc1ccc(F)cc1)c1[nH]c(C(F)(F)F)nc1-c1ccccc1	/	/	/	/	/	0	/	/	/
O=C1[C@@H]2Cc3c([nH]c4ccccc34)C(c3cccc([N+](=O)[O-])c3)N2C(=O)CN1CCCO (stereo partly specified)	-1	-4	-2	-9	-1	96*	95*	-1	93*
CCc1c(O)nc(SCC(=O)Nc2ccc(Br)cc2)n(-c2ccc(C)cc2)c1=O	-2	1	/	4	/	6.4*	22*	1	2
COc1ccc(-c2[nH][nH]c(=O)c2NC(=O)c2ccccn2)cc1	/	/	/	/	/	-1	/	/	/
Clc1ccc(CCNc2ncnc3nc[nH]c23)cc1	-2	/	1	-8	4	11*	17*	27*	9
NC(Cc1ccc(C(F)(F)F)cc1)c1csc(NC(=O)Nc2ccccc2Cl)n1 (stereo unspecified)	/	/	/	/	/	0	/	/	/
Cc1ccc(S(=O)(=O)N2C[C@@H](C)[C@]3(C2)[C@H](O)[C@H](OC(=O)NC2CCCC2)C[C@H]2C(=O)N(c4ccccc4)C(=O)[C@H]23)cc1	/	/	/	/	/	0	/	/	/
CN(C(=O)CN1CCN(c2cc(-c3cccc4oc5ccccc5c34)ncn2)CC1)c1ccccc1	/	/	/	/	/	0	/	/	/
NC(Cc1ccc(Cl)cc1)c1csc(NC(=O)Nc2ccccc2)n1 (stereo unspecified)	/	/	/	/	/	61*	87*	12	85*
c1ccc2c(CCNc3ncnc4nc[nH]c34)cccc2c1	-1	-8	-1	-8	/	43*	58*	10	35*
Cc1ccc(C)c(NC(=O)CCC(=O)N/N=C/c2cccnc2)c1	-1	1	2	-1	2	-1	/	/	/
COc1ccccc1NC(=O)N(C)C[C@H]1OCc2cnnn2CCCC(=O)N([C@H](C)CO)C[C@@H]1C	/	/	/	/	/	-1	/	/	/
CCCCn1c(NC(=O)c2ccccc2)c(C#N)c2nc3ccccc3nc21	1	-2	-1	6	7	11*	15*	4	7

Source: PubChem
